Most compounds without a hit are left out; they make up all but 0.72% or so of the library.
mIAP inh = blocks mouse intestinal alkaline phosphatase; purified mouse IAP, CDP-Star luminescence, 30 min; inhibition, % at 10 µM; 330,000 tested, 0.2% active; AID 2806;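 active = inhibition of at least 40% at 10 µM in the primary screen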;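 also: plate controls were DMSO with enzyme for no effect and no enzyme wells for full effect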
mIAP act = mouse IAP activation. muIAP, CDP-Star luminescence, 30 min; active compounds read high; 1 = vehicle-only enzyme signal, 0 = enzyme-free wells. activation factor at 10 µM. 330,000 tested, 0.24% active. AID 2805;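 active = activation factor of at least 2 at 20 µM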
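Assay system: mouse IAP enzyme / Compound: DMSO-dissolved test compounds / Timing: 30 min, room temperature / Measured by: luminescence from enzymatic CDP-Star hydrolysis / Control set: DMSO-only wells, enzyme-free buffer wells as negative control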
bIAP inh = intestinal alkaline phosphatase (bovine) inhibition; purified bovine IAP, CDP-star luminescence, 30 min; inhibition, % at 20 µM; 190,000 tested, under 10 active; AID 1019;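 active = over 50% inhibition of intestinal alkaline phosphatase at 20 µM in the single-dose screen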
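Incubation: 30 min reaction at room temperature / Material: purified bovine intestinal alkaline phosphatase (IAP) enzyme / Input: enzyme at 1/65,000,000 dilution / Dosing: 20 µM single dose / Signal: CDP-star luminescence signal / Reagent: CDP-star chemiluminescent phosphatase substrate, 30 µM final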
bIAP activator = intestinal alkaline phosphatase (bovine) activation; purified bovine IAP, CDP-star luminescence, 30 min; active compounds read high; fold of DMSO-control signal, blank-subtracted; activation factor at 20 µM; 200,000 tested, 0.17% active;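 active = activation factor of 2 or more at 20 µM, a signal rise over negative controls twice the positive control's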
hIAP inh = human IAP inhibition | purified IAP, CDP-Star luminescence, 30 min | inhibition, % at 10 µM | 330,000 tested, 0.12% active | AID 2544;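 active = inhibition reaching a set limit with compound at 10 µM in the primary screen, cut at about 35% in these data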;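 also: plate controls were DMSO wells with enzyme for no effect and no-enzyme buffer wells for full effect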
Target sequence (P09923 whole entry, looked up): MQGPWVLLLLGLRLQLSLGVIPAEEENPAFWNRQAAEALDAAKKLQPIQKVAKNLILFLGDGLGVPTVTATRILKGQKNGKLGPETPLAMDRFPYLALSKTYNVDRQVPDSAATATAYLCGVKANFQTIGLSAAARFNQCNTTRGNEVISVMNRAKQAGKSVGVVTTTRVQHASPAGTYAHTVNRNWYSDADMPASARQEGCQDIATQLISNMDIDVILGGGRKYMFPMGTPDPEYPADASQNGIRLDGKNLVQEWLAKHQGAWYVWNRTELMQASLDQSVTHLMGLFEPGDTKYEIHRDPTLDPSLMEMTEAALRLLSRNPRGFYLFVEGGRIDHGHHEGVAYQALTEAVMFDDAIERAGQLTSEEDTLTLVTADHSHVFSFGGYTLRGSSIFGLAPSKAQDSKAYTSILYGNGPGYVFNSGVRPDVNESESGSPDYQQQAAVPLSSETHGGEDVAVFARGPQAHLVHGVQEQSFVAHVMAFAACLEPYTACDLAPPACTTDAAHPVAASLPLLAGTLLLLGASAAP
hIAP act = increases human intestinal alkaline phosphatase activity; P09923; purified human IAP, CDP-Star luminescence, 30 min; active compounds read high; 1 = vehicle-only enzyme, 0 = enzyme-free background; activation factor at 10 µM; 330,000 tested, 0.16% active;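 active = activation factor of the enzyme at least 2-fold when tested at 20 µM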
hIAP act confirm = human IAP activation confirmation. purified IAP, CDP-Star luminescence, 30 min; active compounds read low. activation (%Activity, negative = activation), % at 8.3 µM. 880 tested, 10% active. shares compounds with hIAP act;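 active = at least twofold enzyme activation in any of six single-dose repeats, which the averaged readout prints as negative percent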
* = called active by the depositor; x = no result shown.

SMILES	mIAP inh	mIAP act	bIAP inh	bIAP activator	hIAP inh	hIAP act	hIAP act confirm
CCCN(Cc1cc2cc(C)ccc2[nH]c1=O)C(=O)c1cccc([N+](=O)[O-])c1	-2.8	1.03	x	x	-10.2	1.1	x
CCn1c(C)nc2cc(C(=O)NNC(=S)Nc3ccccc3)ccc21	-4.1	1.04	-60.2	1.6	-111.1	2.11*	29.0
Cc1ccc2oc(C(=O)Nc3nonc3C)c(C)c2c1	-4.4	1.04	x	x	37.9*	0.621	-19.7
COc1ccccc1OCC(=O)NNC(=O)CCCC(=O)NNC(=O)COc1ccccc1OC	15.1	0.849	x	x	23.5	0.765	x
O=C(Nc1ccccc1)c1ccc(S(=O)(=O)Nc2cccc(O)c2)cc1	0.8	0.992	x	x	40.0*	0.6	-43.7
COC(=O)c1nnn(-c2nonc2N)c1CSc1nnc(N)s1	-2.9	1.03	-9.7	1.1	-5.3	1.05	x
CCn1c(C)nc2cc(C(=O)NNC(=S)Nc3ccc(Cl)cc3Cl)ccc21	-14.1	1.14	7.1	0.9	-113.5	2.13*	-43.9
COc1ccc2nc(Nc3sc4c(c3C(N)=O)CCCC4)sc2c1	29.6	0.704	11.4	0.9	9.0	0.91	x
Cc1ccc(C)c(NC(=O)c2cc(-c3cc(C)ccc3O)n[nH]2)c1	-11.6	1.12	x	x	-121.4	2.21*	-57.6
Nc1ccc(C(=O)N2CCN(S(=O)(=O)c3ccc4c(c3)OCCO4)CC2)cc1[N+](=O)[O-]	9.7	0.903	x	x	-1.3	1.01	x
O=C(O)c1cccc(CSc2n[nH]c(-c3ccc(Cl)cc3Cl)n2)c1	-1.6	1.02	22.6	0.8	40.2*	0.598	-18.2
Cc1ccc(C(=O)OCC(=O)NNC(=O)c2cccs2)c(O)c1	9.7	0.903	x	x	4.4	0.956	x
Cc1cccc(NC(=O)C2CC(=O)n3cnnc3S2)c1 (stereo unspecified)	8.8	0.912	-0.9	1	-114.2	2.14*	-12.3
O=C(CNC(=S)N(CCCN1CCOCC1)Cc1cccs1)NCCCN1CCOCC1	15.3	0.847	-9.8	1.1	4.9	0.951	x
O=C(c1cc(-c2cccnc2)nc2ccccc12)N1CCN(S(=O)(=O)c2cccs2)CC1	13.8	0.862	x	x	-1.9	1.02	x
Cc1ccc(N(CC(O)CN2C(=O)NC(C)(C)C2=O)S(=O)(=O)c2ccc(C)cc2)cc1 (stereo unspecified)	-4.2	1.04	x	x	7.3	0.927	x
COc1ccc(C2=NN(C3=NN=C(N)Cc4ncnn43)C(O)(C(F)(F)F)C2)cc1 (stereo unspecified)	13.6	0.864	-71.6	1.7	-159.5	2.6*	42.0
CS(=O)(=O)N1CCC(C(=O)Nc2cccc(F)c2)CC1	-5.4	1.05	x	x	-13.9	1.14	x
COC(=O)CC1(C(=O)OC)Oc2ccccc2C(=O)N1c1ccc(F)cc1F (stereo unspecified)	5.2	0.948	x	x	-25.6	1.26	x
CSC1=C(C#N)C(c2ccccc2Cl)C(C(C)=O)=C(C)N1 (stereo unspecified)	2.3	0.977	8.4	0.9	35.0*	0.65	-65.6
CC1Cn2c(nnc2-c2ccc(F)cc2)S1 (stereo unspecified)	-9.7	1.1	3.5	1	-0.5	1	x
CCOC(=O)c1sc(NC(=O)CSc2n[nH]c(-c3ccc(Cl)cc3Cl)n2)c(C#N)c1C	32.5	0.675	13.0	0.9	69.2*	0.308	-1.0
Cc1cc2c3c([nH]c2cc1S(=O)(=O)NCc1ccc(CN2CCCCCC2)o1)CCCC3=O	-4.2	1.04	x	x	-37.9	1.38	x
CN1CCN(c2cc(N3CCN(C(=O)c4ccco4)CC3)c3c4c(onc24)-c2ccccc2C3=O)CC1	17.3	0.827	x	x	42.5*	0.575	2.8
CCCCOc1ccc(C(=O)N/N=C/c2ccc(OCCN3CCCCC3)c(OC)c2)cc1	-70.0	1.7	11.7	0.9	-59.7	1.6	x
SMILES	mIAP inh	mIAP act	bIAP inh	bIAP activator	hIAP inh	hIAP act	hIAP act confirm
CN(C)S(=O)(=O)c1cccc(NC(=S)NNC(=O)c2cc3ccccc3cc2O)c1	10.0	0.9	x	x	-164.7	2.65*	72.3
O=C(NN1C(=O)/C(=C/c2ccc(O)c([N+](=O)[O-])c2)SC1=S)c1ccccc1Cl	25.3	0.747	15.6	0.8	35.4*	0.646	38.9
CCC1=C(c2ccc(C)cc2)S(=O)(=O)N=C1N1CCC(C(=O)NCCCN2CCCCC2C)CC1 (stereo unspecified)	7.2	0.928	x	x	7.3	0.927	x
Nc1[nH]n2c(=O)cc(-c3ccccc3)nc2c1N=Nc1ccc2c(c1)OCO2	20.7	0.793	11.3	0.9	-4.6	1.05	x
CN1C(=O)/C(=C/c2cc(N=Nc3ccccc3)ccc2O)SC1=S	40.2*	0.598	28.5	0.7	46.4*	0.536	-53.6
O=C(NCCCc1ccccc1)c1ccc(CS(=O)Cc2ccc(Cl)cc2)o1 (stereo unspecified)	5.9	0.941	x	x	38.9*	0.611	-22.2
CC1=CC(C)C2(COC(=O)Nc3ccccc3)COC(C)C1C2C (stereo unspecified)	-8.3	1.08	0.3	1	-11.0	1.11	x
CC1=Nc2ccccc2N=C(NC(=O)CSC(=S)N2CCCCC2)C1c1ccccc1 (stereo unspecified)	-4.1	1.04	x	x	-1.0	1.01	x
O=C(/C=C/c1ccccc1O)c1ccco1	22.2	0.778	x	x	42.2*	0.578	-104.2*
COc1cc(/C=C2\SC(=S)N(NC(=O)c3cccnc3)C2=O)ccc1O	35.3	0.647	x	x	30.2	0.698	x
O=C(NCC(=O)N1CCN(S(=O)(=O)c2c(F)cccc2F)CC1)c1ccccc1F	-3.4	1.03	x	x	-15.9	1.16	x
CN(C(=O)c1ccccc1)C1c2c(ccc3ccccc23)OCC1CO (stereo unspecified)	0.9	0.991	x	x	7.2	0.928	x
O=C(Nc1ccc(F)cc1)NC1(C(=O)NCc2ccco2)CCCCC1	-18.7	1.19	7.1	0.9	-14.1	1.14	x
CC(=O)Nc1ccc(S(=O)(=O)N(C)CC(=O)NNC(=O)Cc2nc3ccccc3n2C)cc1	-6.4	1.06	x	x	-130.4	2.3*	-50.4
CCN(CC(=O)NCc1cccs1)C(=O)c1ccc(S(=O)(=O)N(CC)c2ccccc2)cc1	-3.7	1.04	x	x	-19.8	1.2	x
Cc1ccc(C(=O)N(Cc2cccs2)C2CCS(=O)(=O)C2)cc1 (stereo unspecified)	5.1	0.949	x	x	41.8*	0.582	-2.6
NS(=O)(=O)c1ccc(-c2c(-c3ccccc3)sc3ccccc23)cc1	9.2	0.908	x	x	2.6	0.974	x
CC(=O)NNc1ncnc2c1cnn2-c1ccccc1	18.8	0.812	-44.0	1.4	-204.5	3.04*	-68.9
COc1cc(/C=C2\SC(=S)N(NC(=O)c3ccc(O)cc3)C2=O)ccc1O	34.1	0.659	x	x	43.6*	0.564	1.7
CCc1nc2c3cnn(-c4cc(Cl)ccc4C)c3ncn2n1	11.8	0.882	-4.2	1	72.6*	0.274	-31.0
COc1ccc(NC(=O)CN2C(=O)COc3ccc(S(=O)(=O)N4CCCCCC4)cc32)cc1	-2.8	1.03	x	x	36.9*	0.631	7.3
